Sampled rows, rich in hits. Any-hit rate of the full collection: about 1.8%.
XBP1 UPR activ: activators of adaptive XBP1 UPR arm, primary screen, cell-based, CHO-XBP1 luciferase reporter, luminescence, uHTS; IRE1-XBP1 UPR activation; percent of tunicamycin response, DMSO as zero; activation, % at 20 µM; actives 0.33% (n = 330,000); AID 463104, 2010;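 active means versus positive control, 20 µM dose yields 30% or more activation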;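 further: 100% = tunicamycin at 10 µg/mL and 0% = DMSO only wells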
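Material: IRE1-XBP1 luciferase reporter CHO line / Quantity: one thousand reporter cells per well / Buffer or medium: F12 with 10% serum / Compound: 20 µM single concentration, DMSO 1% / Times: 6 h treatment, 37 °C / Detection: Steady-Glo luciferase glow luminescence, 10 min after reagent addition / Benchmarks: tunicamycin high, DMSO low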
Jurkat NFkB inh: inhibitors of induced NF-kB luciferase reporter, primary screen, TCR NF-kB activation inhibitor project, cell-based, luminescence, uHTS; Jurkat, PMA/ionomycin-induced NF-kB luciferase reporter; AID 435003, 2010; inhibition, % at 4 µM; actives 0.53% (n = 330,000); in the data active means inhibition above about 50%
UPR CHOP act: activators of apoptotic CHOP UPR arm, primary screen, cell-based, CHO-CHOP luciferase reporter, luminescence, uHTS. actives 0.34% (n = 330,000). UPR activation; percent of tunicamycin response over DMSO baseline. activation, % at 10 µM;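 active means at 10 µM dose, activation of 40% or more, normalized to positive control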;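 further: 100% = tunicamycin at 10 µg/mL and 0% = DMSO alone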
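Assay system: CHO-CHOP cells, stable luciferase reporter of PERK-eIF2a-CHOP signalling / Buffer or medium: F12 plus 10% serum / Compound dosing: one dose, 10 µM in 0.5% DMSO / Times: 6 h compound treatment, 37 °C / Technique: luciferase luminescence / Read-out: % reporter activation, DMSO baseline versus tunicamycin full activation / Benchmarks: tunicamycin and DMSO controls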
CRFBP-R2 block: antagonists of CRF-BP/CRF-R2 complex, primary screen, cell-based, HEK293, calcium dye fluorescence, uHTS | CRF-induced calcium fluorescence | inhibition, % at 11.8 µM | actives 0.59% (n = 350,000) | AID 588475, 2011;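 active means inhibition of the ligand-induced calcium signal above about 50% at the single tested concentration, limit read from the data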
697 NFkB inh: inhibitors of PMA/ionomycin-induced NF-kB reporter, 697 cells, primary screen, B-cell NF-kB inhibitor project, cell-based, luminescence, uHTS. 697 B-cell NF-kB luciferase reporter, 16 h. inhibition, % at 4 µM. actives 0.33% (n = 330,000); in the data active means inhibition above about 35%
* hit, by the source's call.

`CC(=O)N(C(C)=O)c1cccc(N(Cc2ccccc2)Cc2ccccc2)c1` gave CRFBP-R2 block 53.6*.
For COc1ccccc1C(=O)NCCC(=O)N1CCN(c2ccccc2O)CC1 the results were XBP1 UPR activ -0.9, Jurkat NFkB inh 0.3, UPR CHOP act 0.6, CRFBP-R2 block 70.6* and 697 NFkB inh 12.0.
CC12CCC(=O)N1C(C(=O)N1CCN(S(=O)(=O)c3ccc(F)c(F)c3)CC1)CS2 (centres undefined) was read as XBP1 UPR activ -2.0, Jurkat NFkB inh 13.0, UPR CHOP act 3.4, CRFBP-R2 block 2.2 and 697 NFkB inh 20.7.
For Cc1ccc(S(=O)(=O)NC2=NCN(CC(=O)O)CN2)cc1 the results were XBP1 UPR activ -3.5, Jurkat NFkB inh 9.7, UPR CHOP act -0.2, CRFBP-R2 block 2.2 and 697 NFkB inh 17.4.
For COc1ccc(NC(=O)Nc2cccc3c2O[C@H](CN(C)S(=O)(=O)c2c(C)noc2C)[C@@H](C)CN([C@H](C)CO)C3=O)cc1 the results were XBP1 UPR activ -0.1, Jurkat NFkB inh -7.3, UPR CHOP act 4.8, CRFBP-R2 block 2.2 and 697 NFkB inh -3.4.
For CC(C)n1cnc2c(Nc3ccc(F)c(Cl)c3)nc(NCCO)nc21 the results were XBP1 UPR activ 12.8, Jurkat NFkB inh -18.7, UPR CHOP act 2.5, CRFBP-R2 block -0.1 and 697 NFkB inh -22.7.
For O=C(CCn1nnc2ccccc21)N1CCN(c2ccccc2)CC1 the results were XBP1 UPR activ 1.0, Jurkat NFkB inh -27.4, UPR CHOP act 3.8, CRFBP-R2 block 94.7* and 697 NFkB inh -60.2.
For COc1ccc2nc(NC(C)=O)sc2c1 the results were XBP1 UPR activ 0.4, Jurkat NFkB inh -70.1, UPR CHOP act 4.5, CRFBP-R2 block -5.3 and 697 NFkB inh -94.7.
For CN(CC(=O)Nc1ccc(Cl)c(Cl)c1)CC(=O)N1CCc2ccccc21 the results were CRFBP-R2 block -28.1.
CC(C)(C)NC(=O)C(c1ccc(O)cc1)N(Cc1ccc2c(c1)OCO2)C(=O)CCl (centres undefined) was read as CRFBP-R2 block 80.1*.
COc1ccccc1-n1c(=S)sc2c(=O)n(Cc3ccco3)c(SC)nc21 was read as XBP1 UPR activ 3.3, Jurkat NFkB inh 4.4, UPR CHOP act -0.1, CRFBP-R2 block 60.1* and 697 NFkB inh -27.3.
For CN(C(=O)c1cccc(NC(=O)Cc2ccc(NC(=O)C3CCCN(C(=O)C4CC4)C3)cc2)c1)C1CCC1 (centres undefined) the results were CRFBP-R2 block 9.1.
For OC(CCc1ccncc1)COc1ccccc1 (centres undefined) the results were XBP1 UPR activ -1.6, Jurkat NFkB inh 2.1, UPR CHOP act -1.3, CRFBP-R2 block -4.6 and 697 NFkB inh 8.8.
O=C(CCCOc1ccc(Cl)cc1)Nc1cccc(C(=O)O)c1 was read as XBP1 UPR activ -1.3, Jurkat NFkB inh 12.3, UPR CHOP act -0.1, CRFBP-R2 block 83.7* and 697 NFkB inh 15.8.
`NC(=O)c1ccccc1NC(=O)/C=C/c1ccccc1` gave XBP1 UPR activ 2.6, Jurkat NFkB inh -87.0, UPR CHOP act 7.8, CRFBP-R2 block 25.9 and 697 NFkB inh -130.2.
`CCOc1ccccc1N(C)C(=O)Cn1ncc2c([nH]c3ccccc32)c1=O` gave XBP1 UPR activ -5.2, Jurkat NFkB inh 5.6, UPR CHOP act 1.3, CRFBP-R2 block 93.8* and 697 NFkB inh -17.9.
For C[C@@H]1CCCCO[C@@H](CN(C)CC2CC2)[C@@H](C)CN([C@H](C)CO)C(=O)c2cc(N(C)C)ccc2O1 the results were CRFBP-R2 block 65.7*.
`CCc1ccc(-c2cc(C)no2)cc1S(=O)(=O)Nc1ccc(Cl)cn1` gave XBP1 UPR activ -1.4, Jurkat NFkB inh 1.2, UPR CHOP act -0.7, CRFBP-R2 block 57.1* and 697 NFkB inh -2.7.
For CC(=O)[C@@]1(O)CCC2C3CC[C@H]4C[C@@H](O)CC[C@]4(C)C3CC[C@@]21C (some centres undefined) the results were XBP1 UPR activ -0.7, Jurkat NFkB inh -0.3, UPR CHOP act 0.2, CRFBP-R2 block -6.3 and 697 NFkB inh -10.1.
For Nc1nc(CN2CCc3ccccc3C2)nc(Nc2ccccc2)n1 the results were XBP1 UPR activ -0.1, Jurkat NFkB inh 5.1, UPR CHOP act -1.7, CRFBP-R2 block 74.2* and 697 NFkB inh -18.0.
For COc1cccc(CN2C(=O)C(C)N(C(=O)c3ccccc3)c3ccccc32)c1 (centres undefined) the results were XBP1 UPR activ -0.8, Jurkat NFkB inh 9.1, UPR CHOP act 0.3, CRFBP-R2 block 116.1* and 697 NFkB inh -14.0.
`N#CNC(=Nc1cccc(F)c1)SCc1ccccc1F` gave XBP1 UPR activ -2.6, Jurkat NFkB inh -11.5, UPR CHOP act -2.9, CRFBP-R2 block 85.2* and 697 NFkB inh 16.3.
For Cc1ccc(N2CC(C(=O)NC3CCC(C)CC3)CC2=O)cc1 (centres undefined) the results were XBP1 UPR activ -4.5, Jurkat NFkB inh 5.6, UPR CHOP act -0.7, CRFBP-R2 block 66.5* and 697 NFkB inh -8.2.
`COc1ccc(-c2ccc(CN3C(C)C(=O)N(Cc4cn(Cc5ccco5)nn4)CCS3(=O)=O)cc2)cc1` (centres undefined) gave CRFBP-R2 block 69.3*.
`O=C(COc1ccc(S(=O)(=O)NC2CCCCC2)cc1Cl)NCc1cccnc1` gave XBP1 UPR activ -3.0, Jurkat NFkB inh -2.9, UPR CHOP act -0.2, CRFBP-R2 block 80.1* and 697 NFkB inh 23.2.
Cc1cc(F)ccc1S(=O)(=O)Nc1ccccc1C(=O)N1CCCC1 was read as XBP1 UPR activ -2.5, Jurkat NFkB inh -12.5, UPR CHOP act -0.8, CRFBP-R2 block 2.7 and 697 NFkB inh 12.0.
For CSc1ccc(/C=C/C(=O)N2CCN(c3ccccn3)CC2)cc1 the results were XBP1 UPR activ -3.9, Jurkat NFkB inh -4.6, UPR CHOP act -0.1, CRFBP-R2 block 92.3* and 697 NFkB inh 10.8.
Screening Cc1ccccc1NC(=O)COC(=O)c1ccc(C)c(S(=O)(=O)N2CCCCC2)c1 returned CRFBP-R2 block -8.4.
For COc1cc(OC)cc(C(=O)Nn2c(C)nc3ccccc3c2=O)c1 the results were XBP1 UPR activ -1.3, Jurkat NFkB inh 1.2, UPR CHOP act 5.1, CRFBP-R2 block 32.7 and 697 NFkB inh -23.9.
`CC1C(=O)C(C)C(c2cccs2)NC1c1cccs1` (centres undefined) gave XBP1 UPR activ -0.4, Jurkat NFkB inh -25.1, UPR CHOP act -0.8, CRFBP-R2 block 57.3* and 697 NFkB inh -39.4.

Bioassay records as filed in PubChem BioAssay.
